{"source": "ChEMBL document CHEMBL4052817", "about": "(J Med Chem, 2017)", "key": {"[1]": {"target": "Cytochrome P450 2C19 (Homo sapiens, UniProt P33261)", "sequence (P33261 whole entry)": "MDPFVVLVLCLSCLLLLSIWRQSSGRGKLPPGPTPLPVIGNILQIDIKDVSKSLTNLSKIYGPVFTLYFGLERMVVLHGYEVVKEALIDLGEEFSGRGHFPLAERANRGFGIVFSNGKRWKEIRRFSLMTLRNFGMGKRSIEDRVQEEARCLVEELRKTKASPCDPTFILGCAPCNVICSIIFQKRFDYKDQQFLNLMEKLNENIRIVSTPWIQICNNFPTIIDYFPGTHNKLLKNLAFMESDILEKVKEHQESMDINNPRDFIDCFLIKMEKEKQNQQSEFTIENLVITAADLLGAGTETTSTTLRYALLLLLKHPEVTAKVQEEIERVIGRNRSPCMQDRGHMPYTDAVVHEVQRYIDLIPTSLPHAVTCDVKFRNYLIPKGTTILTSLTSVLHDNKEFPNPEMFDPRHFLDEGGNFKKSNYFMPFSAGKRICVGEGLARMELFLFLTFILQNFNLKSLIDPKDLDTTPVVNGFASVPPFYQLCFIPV", "assay": "Inhibition of CYP2C19 (unknown origin)", "format": "ADME"}, "[2]": {"tested_on": "4T1", "assay": "Antitumor activity against mouse 4T1 tumor model administered as monotherapy", "format": "functional"}, "[3]": {"tested_on": "Mus musculus", "assay": "Cmax in CD-1 mouse assessed as (R)-3-(5-fluoro-1H-indol-3-yl)pyrrolidine-2,5-dione at 3 mg/kg, po", "format": "ADME, organism-based", "set-up": "dose 3 mg/kg, route oral", "conditions": "in vivo"}, "[4]": {"assay": "Drug metabolism in human hepatocytes assessed as hydrolysis", "format": "ADME, cell-based, Hepatocyte"}, "[5]": {"tested_on": "Mus musculus", "assay": "Half life in CD-1 mouse assessed as (R)-3-(5-fluoro-1H-indol-3-yl)pyrrolidine-2,5-dione at 1 mg/kg, iv by LC-MS/MS method", "format": "ADME, organism-based", "conditions": "in vivo", "procedure,_shortened": "(§1)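 Racemate given as a single 1 mg/kg IV dose to male CD-1 mice, Wistar-Han rats or beagle dogs (n=3 per species). Plasma levels of the (R)-enantiomer measured by chiral LC-MS/MS. Mean AUCinf, CLp, Vss and t1/2 reported.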"}, "[6]": {"tested_on": "Canis familiaris", "assay": "AUC (infinity) in beagle dog assessed as (R)-3-(5-fluoro-1H-indol-3-yl)pyrrolidine-2,5-dione at 1 mg/kg, iv by LC-MS/MS method", "format": "ADME, organism-based, Canis lupus familiaris", "set-up": "dose 1 mg/kg, route intravenous, time infinity", "conditions": "in vivo", "procedure,_shortened": "as §1"}, "[7]": {"tested_on": "Rattus norvegicus", "assay": "Tmax in Wistar-Han rat assessed as (R)-3-(5-fluoro-1H-indol-3-yl)pyrrolidine-2,5-dione at 3 mg/kg, po", "format": "ADME, organism-based", "conditions": "in vivo"}, "[8]": {"tested_on": "Rattus norvegicus", "assay": "AUC (infinity) in Wistar-Han rat assessed as (R)-3-(5-fluoro-1H-indol-3-yl)pyrrolidine-2,5-dione at 1 mg/kg, iv by LC-MS/MS method", "format": "ADME, organism-based", "set-up": "dose 1 mg/kg, time infinity, route intravenous", "conditions": "in vivo", "procedure,_shortened": "as §1"}, "[9]": {"target": "Cytochrome P450 3A4 (Homo sapiens, UniProt P08684)", "sequence (P08684 whole entry)": "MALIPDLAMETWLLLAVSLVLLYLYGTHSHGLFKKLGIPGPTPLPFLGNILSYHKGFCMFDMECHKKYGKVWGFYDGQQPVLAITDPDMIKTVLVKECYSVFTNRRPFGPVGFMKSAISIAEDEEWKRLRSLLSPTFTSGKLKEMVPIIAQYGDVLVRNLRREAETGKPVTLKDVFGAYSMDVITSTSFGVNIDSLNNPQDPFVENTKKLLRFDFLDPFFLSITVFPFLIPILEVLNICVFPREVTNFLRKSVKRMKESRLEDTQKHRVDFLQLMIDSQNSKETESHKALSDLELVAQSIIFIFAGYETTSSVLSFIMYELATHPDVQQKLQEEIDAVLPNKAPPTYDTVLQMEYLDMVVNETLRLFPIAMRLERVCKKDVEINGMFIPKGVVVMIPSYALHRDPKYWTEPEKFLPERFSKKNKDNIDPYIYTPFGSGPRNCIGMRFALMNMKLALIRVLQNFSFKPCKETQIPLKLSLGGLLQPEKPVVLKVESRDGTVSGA", "assay": "Inhibition of CYP3A4 (unknown origin)", "format": "ADME"}, "[10]": {"tested_on": "MC-38", "assay": "Antitumor activity against mouse MC38 tumor model administered as monotherapy", "format": "functional"}, "[11]": {"tested_on": "Rattus norvegicus", "assay": "Volume of distribution at steady state in Wistar-Han rat assessed as (R)-3-(5-fluoro-1H-indol-3-yl)pyrrolidine-2,5-dione at 1 mg/kg, iv by LC-MS/MS method", "format": "ADME, organism-based", "conditions": "in vivo"}, "[12]": {"target": "Tryptophan 2,3-dioxygenase (Homo sapiens, UniProt P48775)", "sequence (P48775 whole entry)": "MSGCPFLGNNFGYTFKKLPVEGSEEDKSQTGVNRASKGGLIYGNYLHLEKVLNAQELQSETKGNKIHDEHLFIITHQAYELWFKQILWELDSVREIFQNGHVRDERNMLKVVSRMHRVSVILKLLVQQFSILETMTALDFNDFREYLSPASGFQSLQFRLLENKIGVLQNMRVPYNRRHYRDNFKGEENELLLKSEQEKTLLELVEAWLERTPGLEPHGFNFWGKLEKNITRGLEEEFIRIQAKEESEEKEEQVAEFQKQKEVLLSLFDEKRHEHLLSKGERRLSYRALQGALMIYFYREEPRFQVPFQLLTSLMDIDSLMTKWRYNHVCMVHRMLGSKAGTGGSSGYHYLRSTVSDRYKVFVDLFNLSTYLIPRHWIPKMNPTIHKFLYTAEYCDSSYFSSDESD", "assay": "Inhibition of human TDO2 using tryptophan as substrate after 22 mins by LC-MS/MS method"}, "[13]": {"tested_on": "Canis familiaris", "assay": "Volume of distribution at steady state in beagle dog assessed as (R)-3-(5-fluoro-1H-indol-3-yl)pyrrolidine-2,5-dione at 1 mg/kg, iv by LC-MS/MS method", "format": "ADME, organism-based, Canis lupus familiaris", "conditions": "in vivo"}, "[14]": {"tested_on": "CT26", "assay": "Antitumor activity against mouse CT26 tumor model administered as monotherapy", "format": "functional"}, "[15]": {"assay": "Drug metabolism in mouse hepatocytes assessed as oxidation", "format": "ADME, cell-based, Hepatocyte"}, "[16]": {"assay": "Drug metabolism in dog hepatocytes assessed as oxidation", "format": "ADME, cell-based, Canis lupus familiaris, Hepatocyte"}, "[17]": {"tested_on": "Hepatocyte", "assay": "Induction of CYP1A2 mRNA expression in human hepatocytes at <100 uM", "format": "ADME, cell-based"}, "[18]": {"tested_on": "Canis familiaris", "assay": "Half life in beagle dog assessed as (R)-3-(5-fluoro-1H-indol-3-yl)pyrrolidine-2,5-dione at 1 mg/kg, iv by LC-MS/MS method", "format": "ADME, organism-based, Canis lupus familiaris", "conditions": "in vivo"}, "[19]": {"target": "Cytochrome P450 2D6 (Homo sapiens, UniProt P10635)", "sequence (P10635 whole entry)": "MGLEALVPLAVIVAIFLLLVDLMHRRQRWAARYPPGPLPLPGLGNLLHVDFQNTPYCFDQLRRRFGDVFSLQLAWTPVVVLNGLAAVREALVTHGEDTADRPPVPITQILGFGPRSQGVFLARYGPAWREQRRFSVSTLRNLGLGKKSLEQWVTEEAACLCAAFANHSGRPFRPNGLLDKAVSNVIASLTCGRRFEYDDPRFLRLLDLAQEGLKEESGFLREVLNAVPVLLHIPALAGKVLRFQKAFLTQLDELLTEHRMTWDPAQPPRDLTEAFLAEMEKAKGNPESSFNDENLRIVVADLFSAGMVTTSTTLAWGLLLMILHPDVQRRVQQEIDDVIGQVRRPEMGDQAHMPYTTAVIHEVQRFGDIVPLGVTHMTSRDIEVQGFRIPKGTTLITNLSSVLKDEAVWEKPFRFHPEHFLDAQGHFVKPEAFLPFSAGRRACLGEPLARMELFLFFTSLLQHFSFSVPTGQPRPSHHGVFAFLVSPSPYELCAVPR", "assay": "Inhibition of CYP2D6 (unknown origin)", "format": "ADME"}, "[20]": {"tested_on": "Rattus norvegicus", "assay": "Half life in Wistar-Han rat assessed as (R)-3-(5-fluoro-1H-indol-3-yl)pyrrolidine-2,5-dione at 1 mg/kg, iv by LC-MS/MS method", "format": "ADME, organism-based", "conditions": "in vivo", "procedure,_shortened": "as §1"}, "[21]": {"tested_on": "Mus musculus", "assay": "Tmax in CD-1 mouse assessed as (R)-3-(5-fluoro-1H-indol-3-yl)pyrrolidine-2,5-dione at 3 mg/kg, po", "format": "ADME, organism-based", "conditions": "in vivo"}, "[22]": {"target": "T1, Cytochrome P450 1A2 (Homo sapiens, UniProt P05177)", "T1 sequence (P05177 whole entry)": "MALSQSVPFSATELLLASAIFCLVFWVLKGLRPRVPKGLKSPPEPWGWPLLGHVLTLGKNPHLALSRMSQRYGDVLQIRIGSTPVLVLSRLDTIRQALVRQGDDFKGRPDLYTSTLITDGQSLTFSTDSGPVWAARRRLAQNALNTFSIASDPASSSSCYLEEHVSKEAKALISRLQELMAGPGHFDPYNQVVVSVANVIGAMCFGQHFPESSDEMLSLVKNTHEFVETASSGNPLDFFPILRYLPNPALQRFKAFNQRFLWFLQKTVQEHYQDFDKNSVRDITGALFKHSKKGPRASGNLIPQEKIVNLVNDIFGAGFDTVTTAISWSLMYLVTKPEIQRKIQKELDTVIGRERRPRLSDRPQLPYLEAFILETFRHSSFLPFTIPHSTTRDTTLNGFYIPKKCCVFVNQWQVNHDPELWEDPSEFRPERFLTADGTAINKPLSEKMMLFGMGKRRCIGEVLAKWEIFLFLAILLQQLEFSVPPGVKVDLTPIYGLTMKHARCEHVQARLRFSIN", "assay": "Inhibition of CYP1A2 (unknown origin)", "format": "ADME"}, "[23]": {"tested_on": "Renca", "assay": "Antitumor activity against mouse Renca tumor model administered as monotherapy", "format": "functional"}, "[24]": {"assay": "Intrinsic apparent clearance in mouse hepatocytes assessed per million cells", "format": "ADME, cell-based, Hepatocyte"}, "[25]": {"tested_on": "B16-F10", "assay": "Antitumor activity against mouse B16/F10 tumor model administered as monotherapy", "format": "functional"}, "[26]": {"tested_on": "Mus musculus", "assay": "Half life in CD-1 mouse assessed as (R)-3-(5-fluoro-1H-indol-3-yl)pyrrolidine-2,5-dione at 3 mg/kg, po", "format": "ADME, organism-based", "conditions": "in vivo"}, "[27]": {"target": "Voltage-gated inwardly rectifying potassium channel KCNH2 (Homo sapiens, UniProt Q12809)", "sequence (Q12809 whole entry)": "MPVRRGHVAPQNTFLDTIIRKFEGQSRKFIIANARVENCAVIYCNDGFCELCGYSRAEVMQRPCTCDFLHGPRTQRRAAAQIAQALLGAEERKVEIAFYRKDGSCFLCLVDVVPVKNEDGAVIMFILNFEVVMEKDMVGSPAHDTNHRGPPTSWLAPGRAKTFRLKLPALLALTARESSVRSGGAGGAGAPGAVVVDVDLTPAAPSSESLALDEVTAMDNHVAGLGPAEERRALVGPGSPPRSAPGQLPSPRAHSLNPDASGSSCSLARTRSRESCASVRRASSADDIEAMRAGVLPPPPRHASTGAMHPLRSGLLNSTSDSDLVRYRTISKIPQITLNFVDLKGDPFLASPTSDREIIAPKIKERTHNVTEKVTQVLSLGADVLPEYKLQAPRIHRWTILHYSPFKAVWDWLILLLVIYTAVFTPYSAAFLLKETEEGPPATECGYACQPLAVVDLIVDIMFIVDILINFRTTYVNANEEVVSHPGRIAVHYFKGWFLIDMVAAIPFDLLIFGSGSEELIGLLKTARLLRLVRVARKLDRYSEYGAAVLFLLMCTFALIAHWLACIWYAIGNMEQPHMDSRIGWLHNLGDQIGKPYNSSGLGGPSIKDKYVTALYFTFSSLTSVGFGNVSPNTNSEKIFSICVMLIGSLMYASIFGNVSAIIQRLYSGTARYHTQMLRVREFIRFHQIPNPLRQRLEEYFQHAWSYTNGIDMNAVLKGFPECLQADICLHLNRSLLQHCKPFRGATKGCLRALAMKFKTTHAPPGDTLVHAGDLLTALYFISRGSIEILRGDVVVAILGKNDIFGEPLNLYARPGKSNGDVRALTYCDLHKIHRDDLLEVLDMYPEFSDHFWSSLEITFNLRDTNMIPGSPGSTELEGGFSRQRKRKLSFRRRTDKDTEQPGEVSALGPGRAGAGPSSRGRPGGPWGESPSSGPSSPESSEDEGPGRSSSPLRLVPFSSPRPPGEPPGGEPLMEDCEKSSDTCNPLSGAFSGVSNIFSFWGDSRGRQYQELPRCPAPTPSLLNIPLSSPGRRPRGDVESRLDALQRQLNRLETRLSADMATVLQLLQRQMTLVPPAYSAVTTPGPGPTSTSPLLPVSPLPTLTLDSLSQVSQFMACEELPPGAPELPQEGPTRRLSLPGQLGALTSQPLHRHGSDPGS", "assay": "Inhibition of human ERG up to 300 uM relative to control"}, "[28]": {"tested_on": "Canis familiaris", "assay": "Tmax in beagle dog assessed as (R)-3-(5-fluoro-1H-indol-3-yl)pyrrolidine-2,5-dione at 3 mg/kg, po", "format": "ADME, organism-based, Canis lupus familiaris", "conditions": "in vivo"}, "[29]": {"tested_on": "Hepatocyte", "assay": "Induction of CYP2B6 mRNA expression in human hepatocytes at <100 uM", "format": "ADME, cell-based"}, "[30]": {"assay": "Drug excretion in rat urine assessed as (R)-3-(5-fluoro-1H-indol-3-yl)pyrrolidine-2,5-dione", "format": "ADME", "conditions": "in vivo", "procedure,_shortened": "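Racemate dosed to rats (urine and bile collected) and to dogs (urine collected). The percentage of the dose excreted as unchanged (R)-enantiomer was measured.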"}, "[31]": {"tested_on": "Hepatocyte", "assay": "Induction of CYP3A4 mRNA expression in human hepatocytes at <100 uM", "format": "ADME, cell-based"}, "[32]": {"target": "T1, Cytochrome P450 1A2", "assay": "Time/NADPH-dependent inhibition of CYP1A2 (unknown origin)", "format": "ADME"}, "[33]": {"tested_on": "CT26", "assay": "Antitumor activity against mouse CT26 tumor model administered as […] co-treated with anti-PDL1 mAb", "format": "functional"}}, "note": "The source made the active and inactive calls. No cut-off for these calls is given here.", "data": [{"smiles": "O=C1CC(c2c[nH]c3ccc(F)cc23)C(=O)N1", "note": "(stereo not drawn) [PF-06840003]", "values": [{"measurement": "IC50", "setting": "[1]", "result": 78, "unit": "µM"}, {"measurement": "Activity", "setting": "[2]", "result": "Active"}, {"measurement": "Cmax", "setting": "[3]", "result": 538, "unit": "ng/mL"}, {"measurement": "Drug metabolism", "setting": "[4]", "result": "Metabolite_Detected"}, {"measurement": "t1/2", "setting": "[5]", "result": 2.5, "unit": "h"}, {"measurement": "AUC", "setting": "[6]", "result": 423, "unit": "ng·h/mL"}, {"measurement": "Tmax", "setting": "[7]", "result": 1.3, "unit": "h"}, {"measurement": "AUC", "setting": "[8]", "result": 2520, "unit": "ng·h/mL"}, {"measurement": "IC50", "setting": "[9]", "result": "> 100", "unit": "µM"}, {"measurement": "Activity", "setting": "[10]", "result": "Active"}, {"measurement": "Vdss", "setting": "[11]", "result": 0.639, "unit": "L/kg"}, {"measurement": "IC50", "setting": "[12]", "result": 140, "unit": "µM"}, {"measurement": "Vdss", "setting": "[13]", "result": 0.957, "unit": "L/kg"}, {"measurement": "Activity", "setting": "[14]", "result": "Active"}, {"measurement": "Drug metabolism", "setting": "[15]", "result": "Metabolite_Detected"}, {"measurement": "Drug metabolism", "setting": "[16]", "result": "Metabolite_Detected"}, {"measurement": "Activity", "setting": "[17]", "result": "Not Active"}, {"measurement": "t1/2", "setting": "[18]", "result": 0.802, "unit": "h"}, {"measurement": "IC50", "setting": "[19]", "result": "> 100", "unit": "µM"}, {"measurement": "t1/2", "setting": "[20]", "result": 2.22, "unit": "h"}, {"measurement": "Tmax", "setting": "[21]", "result": 0.58, "unit": "h"}, {"measurement": "IC50", "setting": "[22]", "result": "> 100", "unit": "µM"}, {"measurement": "Activity", "setting": "[23]", "result": "Active"}, {"measurement": "CLH(app)", "setting": "[24]", "result": 2.4, "unit": "µL/min"}, {"measurement": "Activity", "setting": "[25]", "result": "Active"}, {"measurement": "t1/2", "setting": "[26]", "result": 2.48, "unit": "h"}, {"measurement": "inhibition (INH)", "setting": "[27]", "result": "< 50", "unit": "%"}, {"measurement": "Tmax", "setting": "[28]", "result": 0.25, "unit": "h"}, {"measurement": "Activity", "setting": "[29]", "result": "Not Active"}, {"measurement": "Drug excretion", "setting": "[30]", "result": "< 1", "unit": "%ID"}, {"measurement": "Activity", "setting": "[31]", "result": "Not Active"}, {"measurement": "inhibition (INH)", "setting": "[32]", "result": "Not Active"}, {"measurement": "Activity", "setting": "[33]", "result": "Active"}]}]}
